Data: article PMC9889102 (European journal of medicinal chemistry, 2022)
Like-named read-outs stand apart in the source and are kept apart here.

Tests used:
[1] = ref [25], cited from earlier work
[2] = molecular target: phosphorylated chicken gizzard smooth muscle myosin (Gallus gallus, UniProt P10587); assay: Steady-state actin-activated Mg2+ ATPase inhibition, smooth muscle myosin; type: biochemical
Summary of the method: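 Chicken gizzard smooth muscle myosin was fully phosphorylated (checked by urea gel), never frozen, and used within 2–3 weeks. It was run at 0.2 mg/mL final with 32 μM rabbit F-actin at 30 °C in MOPS pH 7.0, 50 mM NaCl, 0.1 mM EGTA, 5 mM MgCl2, 2 mM ATP, 1 mM DTT. DMSO was 2%, with dilutions from a 25 mM stock. IC50 is the half-maximal drop in steady-state ATPase.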

[3] = tested on: NM-IIB (cytokinesis in Cos-7 cells); assay: Cytokinesis inhibition in Cos-7 cells; type: cell-based; conditions: 24 h, 37 °C
Summary of the method: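 Cos-7 cells (4,000/well) were pre-grown 24 h, then exposed 24 h at 37 °C, 5% CO2 to test compound at 40 μM final in 1% DMSO. Controls were 1% DMSO and media (negative), plus para-aminoblebbistatin 20 μM and (−)-blebbistatin 10 μM (positive). Staining was fluorescein diacetate, Hoechst 33342 and propidium iodide for 10 min. N/C is Hoechst nuclei (excluding PI-positive) per FDA-stained cell. Triplicate wells, ≥2 experiments, ≥600 cells/well.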

BEAS-2B, MCF-7 and A549 = conditions: normal human cell line BEAS-2B and cancer cell lines MCF-7 and A549; ref [41]; cited from earlier work
[4] = molecular target: T1, fast rabbit skeletal myosin (Oryctolagus cuniculus, UniProt Q28641); assay: Steady-state actin-activated Mg2+ ATPase inhibition, skeletal myosin; type: biochemical; conditions: cardiac IC50 (x) / skeletal IC50 (y)
Summary of the method: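 Rabbit psoas skeletal myosin (unphosphorylated, 0.1 mg/mL final) with rabbit psoas F-actin (32 μM) at 30 °C, pH 7.0 MOPS buffer (50 mM NaCl, 0.1 mM EGTA, 5 mM MgCl2, 2 mM ATP, 1 mM DTT), 2% DMSO. IC50 taken as half-maximal reduction of steady-state rate. Selectivity is cardiac IC50 (bovine left-ventricle myosin, 0.5 mg/mL) divided by skeletal IC50.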

[5] = 99:1 (v/v) PBS/methanol, room temperature; ref [25]; cited from earlier work
[6] = molecular target: T1, fast rabbit skeletal myosin; conditions: previously reported ketimines; favoured isoform; ref [25]; cited from earlier work

T1 sequence (Q28641 whole entry): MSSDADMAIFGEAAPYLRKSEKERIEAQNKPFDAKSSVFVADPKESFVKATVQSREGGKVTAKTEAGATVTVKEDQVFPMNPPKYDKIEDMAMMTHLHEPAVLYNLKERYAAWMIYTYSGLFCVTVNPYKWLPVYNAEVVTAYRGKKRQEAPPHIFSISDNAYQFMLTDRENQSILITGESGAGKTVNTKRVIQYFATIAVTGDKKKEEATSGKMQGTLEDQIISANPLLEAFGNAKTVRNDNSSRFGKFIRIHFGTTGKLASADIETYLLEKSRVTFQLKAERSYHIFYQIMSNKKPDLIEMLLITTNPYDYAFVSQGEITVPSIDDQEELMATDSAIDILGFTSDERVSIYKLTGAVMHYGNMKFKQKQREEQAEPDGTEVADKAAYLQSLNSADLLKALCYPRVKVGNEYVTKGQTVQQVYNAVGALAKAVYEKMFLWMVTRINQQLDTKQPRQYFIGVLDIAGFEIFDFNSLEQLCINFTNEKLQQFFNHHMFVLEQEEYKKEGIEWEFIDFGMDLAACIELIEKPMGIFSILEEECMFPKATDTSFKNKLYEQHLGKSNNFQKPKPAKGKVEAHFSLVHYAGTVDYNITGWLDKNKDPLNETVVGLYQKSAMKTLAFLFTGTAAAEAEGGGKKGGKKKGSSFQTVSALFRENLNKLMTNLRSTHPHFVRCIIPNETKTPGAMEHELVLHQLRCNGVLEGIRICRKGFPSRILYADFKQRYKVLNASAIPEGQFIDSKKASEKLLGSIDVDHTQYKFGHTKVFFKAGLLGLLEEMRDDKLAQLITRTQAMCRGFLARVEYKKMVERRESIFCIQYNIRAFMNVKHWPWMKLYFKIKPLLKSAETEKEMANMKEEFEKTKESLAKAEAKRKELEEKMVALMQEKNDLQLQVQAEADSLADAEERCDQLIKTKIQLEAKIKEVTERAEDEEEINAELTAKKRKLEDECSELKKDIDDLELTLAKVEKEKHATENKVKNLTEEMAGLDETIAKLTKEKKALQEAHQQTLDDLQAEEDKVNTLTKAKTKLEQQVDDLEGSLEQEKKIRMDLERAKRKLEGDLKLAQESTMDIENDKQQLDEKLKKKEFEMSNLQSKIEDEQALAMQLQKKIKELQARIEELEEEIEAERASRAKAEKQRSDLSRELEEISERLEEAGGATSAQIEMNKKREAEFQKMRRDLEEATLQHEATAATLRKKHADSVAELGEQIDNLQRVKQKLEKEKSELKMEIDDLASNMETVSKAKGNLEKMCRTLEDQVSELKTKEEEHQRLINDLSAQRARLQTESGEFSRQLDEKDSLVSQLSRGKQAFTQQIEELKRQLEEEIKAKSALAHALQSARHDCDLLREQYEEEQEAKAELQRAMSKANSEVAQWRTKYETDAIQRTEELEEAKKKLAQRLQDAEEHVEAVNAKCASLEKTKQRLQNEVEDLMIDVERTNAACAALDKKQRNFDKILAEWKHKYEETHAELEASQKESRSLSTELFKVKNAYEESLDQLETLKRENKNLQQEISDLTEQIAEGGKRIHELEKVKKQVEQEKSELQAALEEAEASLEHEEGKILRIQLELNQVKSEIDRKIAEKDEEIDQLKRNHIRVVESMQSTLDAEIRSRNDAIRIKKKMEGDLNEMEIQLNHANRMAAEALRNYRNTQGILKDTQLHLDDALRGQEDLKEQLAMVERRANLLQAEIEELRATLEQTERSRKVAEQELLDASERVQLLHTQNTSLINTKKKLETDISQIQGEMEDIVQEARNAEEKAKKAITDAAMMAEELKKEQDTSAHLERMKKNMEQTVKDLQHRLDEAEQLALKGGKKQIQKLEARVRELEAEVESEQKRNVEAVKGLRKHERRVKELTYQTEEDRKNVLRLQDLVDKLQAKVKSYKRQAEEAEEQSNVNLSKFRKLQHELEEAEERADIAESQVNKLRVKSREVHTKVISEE
T1 sequence (P02602 whole entry partner): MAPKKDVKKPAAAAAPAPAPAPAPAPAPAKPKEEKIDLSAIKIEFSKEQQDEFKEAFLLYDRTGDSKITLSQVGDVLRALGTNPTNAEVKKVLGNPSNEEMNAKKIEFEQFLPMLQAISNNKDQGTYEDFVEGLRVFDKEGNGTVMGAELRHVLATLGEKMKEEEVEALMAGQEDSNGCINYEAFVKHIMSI
T1 sequence (P02608 whole entry partner): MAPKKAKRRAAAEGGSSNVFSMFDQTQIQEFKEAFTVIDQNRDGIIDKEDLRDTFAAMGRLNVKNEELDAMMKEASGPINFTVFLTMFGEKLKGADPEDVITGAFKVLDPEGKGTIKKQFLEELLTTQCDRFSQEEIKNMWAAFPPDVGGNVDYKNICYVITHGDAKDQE
Sequence of phosphorylated chicken gizzard smooth muscle myosin (P10587 2-1979 limits assumed): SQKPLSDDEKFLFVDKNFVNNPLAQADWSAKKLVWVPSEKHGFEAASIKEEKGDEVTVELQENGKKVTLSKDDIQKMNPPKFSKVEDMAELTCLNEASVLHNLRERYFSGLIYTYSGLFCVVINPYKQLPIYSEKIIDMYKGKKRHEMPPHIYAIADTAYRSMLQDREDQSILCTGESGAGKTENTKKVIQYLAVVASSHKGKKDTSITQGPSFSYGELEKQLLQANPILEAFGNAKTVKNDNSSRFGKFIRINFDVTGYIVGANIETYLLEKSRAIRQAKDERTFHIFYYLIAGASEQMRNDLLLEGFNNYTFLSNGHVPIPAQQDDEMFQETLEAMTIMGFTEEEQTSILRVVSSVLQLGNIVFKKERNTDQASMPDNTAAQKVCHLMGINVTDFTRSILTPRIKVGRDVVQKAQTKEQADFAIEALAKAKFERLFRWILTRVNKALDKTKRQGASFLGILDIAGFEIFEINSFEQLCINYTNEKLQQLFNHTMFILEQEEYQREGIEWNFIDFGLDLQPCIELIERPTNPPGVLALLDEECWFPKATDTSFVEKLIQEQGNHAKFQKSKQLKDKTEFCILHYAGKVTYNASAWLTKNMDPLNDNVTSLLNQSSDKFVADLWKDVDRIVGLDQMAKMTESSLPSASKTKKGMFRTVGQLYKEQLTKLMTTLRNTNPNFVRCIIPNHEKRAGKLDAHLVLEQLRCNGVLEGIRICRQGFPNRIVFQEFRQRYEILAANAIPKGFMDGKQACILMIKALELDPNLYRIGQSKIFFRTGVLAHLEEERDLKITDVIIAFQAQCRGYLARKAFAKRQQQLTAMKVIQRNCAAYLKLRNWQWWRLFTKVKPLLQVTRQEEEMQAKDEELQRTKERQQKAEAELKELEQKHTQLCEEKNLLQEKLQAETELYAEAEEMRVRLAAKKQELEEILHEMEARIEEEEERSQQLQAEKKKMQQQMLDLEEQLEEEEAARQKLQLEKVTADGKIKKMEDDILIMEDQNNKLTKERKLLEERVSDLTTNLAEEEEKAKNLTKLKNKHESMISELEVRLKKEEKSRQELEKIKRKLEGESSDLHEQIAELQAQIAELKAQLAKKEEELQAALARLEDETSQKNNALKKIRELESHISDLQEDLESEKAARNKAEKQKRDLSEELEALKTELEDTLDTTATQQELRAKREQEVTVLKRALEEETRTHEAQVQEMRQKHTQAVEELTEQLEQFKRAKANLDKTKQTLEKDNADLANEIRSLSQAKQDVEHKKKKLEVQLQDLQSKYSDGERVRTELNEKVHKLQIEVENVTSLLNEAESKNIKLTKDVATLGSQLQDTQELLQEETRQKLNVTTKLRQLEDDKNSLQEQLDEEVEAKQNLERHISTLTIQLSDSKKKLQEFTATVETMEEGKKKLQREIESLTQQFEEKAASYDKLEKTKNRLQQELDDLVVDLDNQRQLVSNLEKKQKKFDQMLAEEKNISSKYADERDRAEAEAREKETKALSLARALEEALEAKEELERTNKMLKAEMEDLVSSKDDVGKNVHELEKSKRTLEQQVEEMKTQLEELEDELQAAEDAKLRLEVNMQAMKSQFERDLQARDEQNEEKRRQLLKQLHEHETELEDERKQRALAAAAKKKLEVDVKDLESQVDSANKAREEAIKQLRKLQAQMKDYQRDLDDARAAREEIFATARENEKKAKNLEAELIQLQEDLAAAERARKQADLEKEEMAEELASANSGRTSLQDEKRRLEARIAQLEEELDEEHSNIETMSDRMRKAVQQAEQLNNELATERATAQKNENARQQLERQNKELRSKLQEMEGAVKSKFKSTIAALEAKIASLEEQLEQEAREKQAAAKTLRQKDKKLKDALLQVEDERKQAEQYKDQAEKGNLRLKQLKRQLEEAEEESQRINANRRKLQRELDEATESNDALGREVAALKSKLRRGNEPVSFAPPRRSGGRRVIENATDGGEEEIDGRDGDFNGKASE

Molecule | IC50 [2] [µM] | further results
3-(N-butylethanimidoyl)-4-hydroxy-2H-chromen-2-one [BHC, reference compound] |  | Kinetic solubility ([1]; nephelometry in PBS (pH 7.4) containing 2.5% DMSO): 607 ± 2 μm
C/C(=N\Cc1ccccc1)c1c(O)c2ccccc2oc1=O [Analog 2] |  | Kinetic solubility ([1]; pH 7.4 PBS, 2.5% DMSO): 100 µM
COCC/N=C(\C)c1c(O)c2ccccc2oc1=O [Analog 5a, 4-Hydroxy-3-(N-(2-methoxyethyl)ethanimidoyl)-2H-chromen-2-one] | ≥ 100 | 
CCOCC/N=C(\C)c1c(O)c2ccccc2oc1=O [Analog 5b, 3-(N-(2-Ethoxyethyl)ethanimidoyl)-4-hydroxy-2H-chromen-2-one] | ≥ 100 | 
COCCC/N=C(\C)c1c(O)c2ccccc2oc1=O [Analog 5c, 4-Hydroxy-3-(N-(3-methoxypropyl)ethanimidoyl)-2H-chromen-2-one] | ≥ 100 | 
CCOCCC/N=C(\C)c1c(O)c2ccccc2oc1=O [Analog 5d, 3-(N-(3-Ethoxypropyl)ethanimidoyl)-4-hydroxy-2H-chromen-2-one] | ≥ 100 | 
COc1cccc(C/N=C(\C)c2c(O)c3ccccc3oc2=O)c1 [Analog 6a, 4-Hydroxy-3-(N-(3-methoxybenzyl)ethanimidoyl)-2H-chromen-2-one] | ≥ 100 | 
COc1ccc(C/N=C(\C)c2c(O)c3ccccc3oc2=O)cc1 [Analog 6b, 4-Hydroxy-3-(N-(4-methoxybenzyl)ethanimidoyl)-2H-chromen-2-one] | ≥ 100 | Inhibition of cytokinesis (nuclei to cell ratio, N/C) ([3]; 40 μM): did not inhibit cytokinesis; Cytotoxicity (BEAS-2B, MCF-7 and A549): low μM range
CCOCCC/N=C/c1c(O)c2ccccc2oc1=O [Analog 8a, 3-(N-(3-Ethoxypropyl)methanimidoyl)-4-hydroxy-2H-chromen-2-one] | ≥ 100 | 
COc1ccc(COCCC/N=C(\C)c2c(O)c3ccccc3oc2=O)cc1 [Analog 13b] | ≥ 100 | Selectivity x/y [4]: ≥ 2.0
C/C(=N\CCCOCc1ccc2c(c1)OCO2)c1c(O)c2ccccc2oc1=O [Analog 13c] | ≥ 100 | Inhibition of cytokinesis (nuclei to cell ratio, N/C) ([3]; 40 μM): no cytokinesis inhibition
CCCCN(CCC/N=C(\C)c1c(O)c2ccccc2oc1=O)Cc1cccc(OC)c1 [Analog 19, 3-(N-(N’-Butyl-N’−3-methoxybenzyl-3-aminopropyl)ethanimidoyl)-4-hydroxy-2H-chromen-2-one] | ≥ 100 | 
COc1cc(/C=C/C(=O)c2c(O)c3ccccc3oc2=O)ccc1O [Analog 20, 4-Hydroxy-3-(3-(4-hydroxy-3-methoxyphenyl)-1-oxo-2-propen-1-yl)-2H-1-Benzopyran-2-one] | ≥ 100 | 
Cc1ccc2c(c1)C(=O)[C@]1(O)CCN(c3ccccc3)C1=N2 [Blebbistatin, blebbistatin, reference compound] |  | Inhibition of cytokinesis (nuclei to cell ratio, N/C) ([3]; positive control, 10 μM): inhibited cytokinesis
C/C(=N\Cc1ccncc1)c1c(O)c2ccccc2oc1=O [JB031] |  | half-life for hydrolysis [5]: 84 ± 12 h
C/C(=N\Cc1ccc(C)cc1)c1c(O)c2ccccc2oc1=O [JB060] |  | Selectivity (cardiac vs. skeletal myosin inhibition) [6]: skeletal-selective
C/C(=N\Cc1cccc(C)c1)c1c(O)c2ccccc2oc1=O [JB069] |  | Selectivity (cardiac vs. skeletal myosin inhibition) [6]: cardiac-selective
Cc1ccc2c(c1)C(=O)[C@]1(O)CCN(c3ccc(N)cc3)C1=N2 [para-aminoblebbistatin, reference compound] |  | Inhibition of cytokinesis (nuclei to cell ratio, N/C) ([3]; positive control, 20 μM): inhibited cytokinesis
